From ChEMBL document CHEMBL5036316, “Re-emerging Aspartic Protease Targets: Examining Cryptococcus neoformans Major Aspartyl Peptidase 1 as a Target for Antifungal Drug Discovery” (J Med Chem, 2021) come the findings set out here.

Broadly, the CC50 is the concentration that lowers cell viability or growth by half. As a reminder, the Ki is the equilibrium dissociation constant of an inhibitor or competing ligand from its target.

The structures appear in SMILES notation. Activity calls are given as the source filed them. The rule behind the calls is not given here. Where only a bound is given, the exact number is not on record here.

The test system of data set [1] is HL-60. As to the kind of experiment: Cytotoxicity against human HL-60 cells assessed as cell viability by celltiter-glo luminescent cell viability assay. Type of data set: functional. A general note: Cellular ATP, detected with luciferase, serves as a proxy for viable cell number.
For data set [2], the target named is T1, Cathepsin E (Homo sapiens, UniProt P14091).
T1 sequence (P14091 whole entry): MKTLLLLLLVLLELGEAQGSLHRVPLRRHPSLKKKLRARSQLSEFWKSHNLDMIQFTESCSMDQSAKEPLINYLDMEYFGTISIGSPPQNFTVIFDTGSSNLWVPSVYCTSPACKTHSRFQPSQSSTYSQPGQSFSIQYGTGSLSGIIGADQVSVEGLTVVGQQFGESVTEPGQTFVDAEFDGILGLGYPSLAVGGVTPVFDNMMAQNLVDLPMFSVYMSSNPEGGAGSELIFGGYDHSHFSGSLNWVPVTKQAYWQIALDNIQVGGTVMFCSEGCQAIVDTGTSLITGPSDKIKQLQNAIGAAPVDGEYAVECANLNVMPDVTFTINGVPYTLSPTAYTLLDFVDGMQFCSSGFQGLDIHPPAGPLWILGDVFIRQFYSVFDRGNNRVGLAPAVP
As to the kind of experiment: Inhibition of human cathepsin E assessed as inhibition constant using ACC-GKPILFFRILK-(DNP)-(dR)-NH2 as substrate by spectrophotometric analysis.

Data set [3] relates to HepG2. As to the kind of experiment: Cytotoxicity against human HepG2 cells assessed as cell viability by celltiter-glo luminescent cell viability assay. Type of data set: functional.
The subject of data set [4] is MCF7. As to the kind of experiment: Cytotoxicity against human MCF7 cells assessed as cell viability by celltiter-glo luminescent cell viability assay. Type of data set: functional.
Data set [5] deals with Cryptococcus neoformans. As to the kind of experiment: Antifungal activity against may1delta Cryptococcus neoformans var. grubii H99 assessed as reduction of density in stationary phase at 50 uM measured upto 48 hrs. Type of data set: functional, organism-based. The settings on record: time hrs <=48. The method in brief: (§1)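 Logarithmically growing may1Δ (and H99) yeast pelleted and resuspended to OD600 0.1 in unbuffered YNB or YNB with 50 mM MES pH 6.5. Treated with 50 μM compound or 0.5% DMSO vehicle at 30 °C on a tube rotator. OD600 read every 2 h for 12 h, then at 24 and 48 h. Triplicate cultures, mean ± standard deviation.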

The test system of data set [6] is Cryptococcus neoformans. In words: Antifungal activity against may1delta Cryptococcus neoformans var. grubii H99 assessed as reduction of density in logarithmic phase at 50 uM measured upto 48 hrs. Type of data set: functional, organism-based. To be noted: time hrs <=48. The method in brief: as §1
Data set [7] relates to Cryptococcus neoformans. In words: Antifungal activity against Cryptococcus neoformans var. grubii H99 expressing major aspartyl peptidase 1 assessed as growth inhibition measured after 48 hrs. To be noted: dose 0.1-50 µM. Type of data set: functional, organism-based. The method in brief:
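C. neoformans H99 grown in YNB with 2% glucose; overnight cultures diluted to OD600 0.1 with 0.1, 1.0, 10 or 50 μM compound or 0.5% DMSO vehicle. Incubated at 30 °C on a tube rotator; terminal saturation density read as OD600 after 48 h. Triplicate cultures, mean ± standard deviation.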

Data set [8] is described as follows: Binding affinity to recombinant Cryptococcus neoformans var. grubii H99 major aspartyl peptidase 1 assessed as inhibition constant.
Data set [9] relates to CCRF-CEM. In words: Cytotoxicity against human CCRF-CEM cells assessed as cell viability by celltiter-glo luminescent cell viability assay. Type of data set: cell-based.
Data set [10] addresses Human immunodeficiency virus type 1 protease (Human immunodeficiency virus 1, UniProt Q72874). In words: Inhibition of wild type HIV-1 protease assessed as initial inhibition constant by spectrophotometric analysis.
Data set [11] has as its system HeLa. As to the kind of experiment: Cytotoxicity against human HeLa cells assessed as cell viability by celltiter-glo luminescent cell viability assay. Type of data set: functional.
For data set [12], the target named is Cathepsin D (Homo sapiens, UniProt P07339). In words: Inhibition of human cathepsin D assessed as inhibition constant using ACC-GKPILFFRILK-(DNP)-(dR)-NH2 as substrate by spectrophotometric analysis.
A short description of data set [13]: Inhibition of porcine pepsin assessed as inhibition constant using BSA-bromophenol blue as substrate by spectrophotometric analysis. Further details: species or system Sus scrofa.
The target in data set [14] is T2, Renin (Homo sapiens, UniProt P00797).
T2 sequence (P00797 whole entry): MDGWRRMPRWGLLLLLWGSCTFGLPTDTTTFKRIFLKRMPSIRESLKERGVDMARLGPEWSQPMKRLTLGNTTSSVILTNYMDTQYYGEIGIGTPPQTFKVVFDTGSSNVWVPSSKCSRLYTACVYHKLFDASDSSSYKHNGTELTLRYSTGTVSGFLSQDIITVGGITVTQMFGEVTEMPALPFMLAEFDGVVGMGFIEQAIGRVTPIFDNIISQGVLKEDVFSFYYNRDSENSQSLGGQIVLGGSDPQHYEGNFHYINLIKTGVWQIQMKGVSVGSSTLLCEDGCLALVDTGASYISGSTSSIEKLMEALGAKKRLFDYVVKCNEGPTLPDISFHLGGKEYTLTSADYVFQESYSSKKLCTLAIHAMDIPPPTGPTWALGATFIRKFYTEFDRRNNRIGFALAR
As to the kind of experiment: Inhibition of human renin assessed as inhibition constant using H-R-E(EDANS)-1HPFHLVIHT-K(DABCYL)-R-OH as susbtrate by spectrophotometric analysis.

Chain of Cathepsin D (P07339 65-162 limits assumed): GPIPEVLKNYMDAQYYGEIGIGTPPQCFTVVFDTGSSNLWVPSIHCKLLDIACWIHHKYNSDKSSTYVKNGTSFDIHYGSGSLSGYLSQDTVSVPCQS
Chain of Cathepsin D (P07339 169-412 limits assumed): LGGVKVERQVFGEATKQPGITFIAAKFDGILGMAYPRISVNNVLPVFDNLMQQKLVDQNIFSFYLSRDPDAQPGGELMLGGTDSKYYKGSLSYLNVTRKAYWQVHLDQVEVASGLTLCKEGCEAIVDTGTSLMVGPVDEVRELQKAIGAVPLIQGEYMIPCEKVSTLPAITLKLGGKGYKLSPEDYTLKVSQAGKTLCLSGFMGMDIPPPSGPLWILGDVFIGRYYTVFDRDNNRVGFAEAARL

For `NC(=O)[C@H](CCc1ccccc1)NC(=O)[C@H](CCC(=O)O)NC(=O)C[C@H](O)[C@H](Cc1ccccc1)NC(=O)OCc1ccccc1`, the cytotoxic concentration (CC50) in [1], in [3], in [4], in [9] and in [11] was > 80000 nM in each case. The Ki in data set [2] amounted to 440 nM; in data set [8], 12 nM; in data set [10], 0.032 nM; in data set [12], 620 nM; in data set [13] it was 1600 nM; in data set [14] it was 19000 nM. Further, the result in data set [5] and in data set [6] was inactive. For the same molecule, in data set [7], the Activity entry was “Dose-Dependent Effect”.
`NC(=O)[C@@H](NC(=O)[C@H](CCC(=O)O)NC(=O)C[C@H](O)[C@H](Cc1ccccc1)NC(=O)OCc1ccccc1)c1ccccc1`: the inhibition constant (Ki) in [8] turned out to be 210 nM.
Still for that read-out and setting: as for `CC[C@H](NC(=O)[C@H](CCC(N)=O)NC(=O)C[C@H](O)[C@H](Cc1ccccc1)NC(=O)OCc1ccccc1)C(N)=O`, the figure is 1200 nM; as for `NC(=O)CC[C@H](NC(=O)C[C@H](O)[C@H](Cc1ccccc1)NC(=O)OCc1ccccc1)C(=O)N[C@H](C(N)=O)c1ccccc1`, 360 nM; as for `NC(=O)CC[C@H](NC(=O)C[C@H](O)[C@H](Cc1ccccc1)NC(=O)OCc1ccccc1)C(=O)N[C@@H](CC1CCCCC1)C(N)=O`, 400 nM.
Regarding `CCOP(=O)(COc1ccc(C[C@H](NC(=O)O[C@H]2CO[C@H]3OCC[C@H]32)[C@H](O)CN(CC(C)C)S(=O)(=O)c2ccc(OC)cc2)cc1)OCC`, the Ki in data set [8] came out at 170 nM.
Same read-out and setting: next, `CCCC[C@H](NC(=O)[C@H](CCC(N)=O)NC(=O)C[C@H](O)[C@H](Cc1ccccc1)NC(=O)OCc1ccccc1)C(N)=O`: 170 nM; `NC(=O)[C@H](Cc1ccccc1)NC(=O)[C@H](CCC(=O)O)NC(=O)C[C@H](O)[C@H](Cc1ccccc1)NC(=O)OCc1ccccc1`: 390 nM.
Take `CC(C)[C@H](NC(=O)[C@H](CCC(=O)O)NC(=O)C[C@H](O)[C@H](Cc1ccccc1)NC(=O)OCc1ccccc1)C(N)=O`: the Activity result in [7] was “Dose-Dependent Effect”. For the same molecule, the Ki in [8] worked out at 82 nM.
Regarding `CSCC[C@H](NC(=O)[C@H](CCC(N)=O)NC(=O)C[C@H](O)[C@H](Cc1ccccc1)NC(=O)OCc1ccccc1)C(N)=O`, the inhibition constant Ki in data set [8] amounted to 290 nM.
Consider `CC[C@H](C)[C@H](NC(=O)[C@H](CCC(N)=O)NC(=O)C[C@H](O)[C@H](Cc1ccccc1)NC(=O)OCc1ccccc1)C(N)=O`, for which the inhibition constant (Ki) in data set [8] turned out to be 240 nM.
Same read-out and setting: as for `NC(=O)CC[C@H](NC(=O)C[C@H](O)[C@H](Cc1ccccc1)NC(=O)OCc1ccccc1)C(=O)N[C@@H](Cc1ccccc1)C(N)=O`, the figure is 320 nM; as for `NC(=O)[C@H](CC1CCCCC1)NC(=O)[C@H](CCC(=O)O)NC(=O)C[C@H](O)[C@H](Cc1ccccc1)NC(=O)OCc1ccccc1`, 160 nM.
As to `CCC[C@H](NC(=O)[C@H](CCC(=O)O)NC(=O)C[C@H](O)[C@H](Cc1ccccc1)NC(=O)OCc1ccccc1)C(N)=O`, in [8], the inhibition constant (Ki) was found to be 410 nM.
Regarding `CCCC[C@H](NC(=O)[C@H](CCC(=O)O)NC(=O)C[C@H](O)[C@H](Cc1ccccc1)NC(=O)OCc1ccccc1)C(N)=O`, in data set [7], the Activity result was “Dose-Dependent Effect”. Further, the inhibitory constant (Ki) in data set [8] was 180 nM.
Turning to `CC(C)[C@H](NC(=O)[C@H](Cc1ccccc1)C[C@H](O)[C@H](Cc1ccccc1)NC(=O)OC(C)(C)C)C(=O)N[C@@H](Cc1ccccc1)C(=O)N1CCOCC1`, the Ki in data set [8] worked out at 13 nM.
Take `CSCC[C@H](NC(=O)[C@H](CCC(=O)O)NC(=O)C[C@H](O)[C@H](Cc1ccccc1)NC(=O)OCc1ccccc1)C(N)=O`: the inhibition constant Ki in [8] turned out to be 280 nM.
Same read-out and setting: as for `NC(=O)[C@H](Cc1c[nH]c2ccccc12)NC(=O)[C@H](CCC(=O)O)NC(=O)C[C@H](O)[C@H](Cc1ccccc1)NC(=O)OCc1ccccc1`, the figure is 340 nM; as for `Cc1nc(COc2ccc(C[C@H](NC(=O)O[C@H]3CO[C@H]4OCC[C@H]43)[C@H](O)CN(CC(C)C)S(=O)(=O)c3ccc4c(c3)OCO4)cc2)cs1` [BRECANAVIR], 350 nM; as for `C[C@@H](O)[C@H](NC(=O)[C@H](CCC(N)=O)NC(=O)C[C@H](O)[C@H](Cc1ccccc1)NC(=O)OCc1ccccc1)C(N)=O`, 1300 nM.
Same read-out and setting: as for `C[C@@H](O)[C@H](NC(=O)[C@H](CCC(=O)O)NC(=O)C[C@H](O)[C@H](Cc1ccccc1)NC(=O)OCc1ccccc1)C(N)=O`, the figure is 250 nM; as for `CC(C)CN(C[C@@H](O)[C@H](Cc1ccccc1)NC(=O)O[C@H]1CCOC1)S(=O)(=O)c1ccc(N)cc1`, 750 nM.
The same measure, in the same setting: next, `CC[C@H](C)[C@H](NC(=O)[C@H](CCC(=O)O)NC(=O)C[C@H](O)[C@H](Cc1ccccc1)NC(=O)OCc1ccccc1)C(N)=O`: 410 nM; `CC(C)C[C@H](NC(=O)[C@H](CCC(=O)O)NC(=O)C[C@H](O)[C@H](Cc1ccccc1)NC(=O)OCc1ccccc1)C(N)=O`: 160 nM.
Turning to `CC[C@H](NC(=O)[C@H](CCC(=O)O)NC(=O)C[C@H](O)[C@H](Cc1ccccc1)NC(=O)OCc1ccccc1)C(N)=O`, the Ki in data set [8] stood at 760 nM.
The same measure, in the same setting: as for `CC(C)[C@H](NC(=O)[C@H](CCC(N)=O)NC(=O)C[C@H](O)[C@H](Cc1ccccc1)NC(=O)OCc1ccccc1)C(N)=O`, the figure is 120 nM.
The same measure, in the same setting: next, `NC(=O)CC[C@H](NC(=O)C[C@H](O)[C@H](Cc1ccccc1)NC(=O)OCc1ccccc1)C(=O)N[C@@H](CCc1ccccc1)C(N)=O`: 64 nM; `CCC[C@H](NC(=O)[C@H](CCC(N)=O)NC(=O)C[C@H](O)[C@H](Cc1ccccc1)NC(=O)OCc1ccccc1)C(N)=O`: 470 nM.
